Where “and” joins values, the source holds several entries; their conditions need not be identical. Identical values can stand only once.
How the values were obtained:
[1] = species: Rattus norvegicus; test: Mean responses per minute during the extinction session.; type: functional
Summary of the method: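 Male Sprague-Dawley rats trained in a two-lever operant task to discriminate racemic DOM (1.0 mg/kg) from saline, given 15 min before a VI-15s reinforcement schedule. Test compound given by injection before a 2.5-min nonreinforced extinction session. Read-outs are DOM-lever responses as percent of total responses, and responses per minute. Values are means ±SEM over the animals responding; no responding was recorded as disruption.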

[2] = biological target: 5-hydroxytryptamine receptor 2B (Rattus norvegicus, UniProt P30994); test: Displacement of [3H]5-HT binding to serotonin receptor of rat fundus membranes; details: read-out: pA2 (converted)
5-hydroxytryptamine receptor 2B, sequence (P30994 whole entry): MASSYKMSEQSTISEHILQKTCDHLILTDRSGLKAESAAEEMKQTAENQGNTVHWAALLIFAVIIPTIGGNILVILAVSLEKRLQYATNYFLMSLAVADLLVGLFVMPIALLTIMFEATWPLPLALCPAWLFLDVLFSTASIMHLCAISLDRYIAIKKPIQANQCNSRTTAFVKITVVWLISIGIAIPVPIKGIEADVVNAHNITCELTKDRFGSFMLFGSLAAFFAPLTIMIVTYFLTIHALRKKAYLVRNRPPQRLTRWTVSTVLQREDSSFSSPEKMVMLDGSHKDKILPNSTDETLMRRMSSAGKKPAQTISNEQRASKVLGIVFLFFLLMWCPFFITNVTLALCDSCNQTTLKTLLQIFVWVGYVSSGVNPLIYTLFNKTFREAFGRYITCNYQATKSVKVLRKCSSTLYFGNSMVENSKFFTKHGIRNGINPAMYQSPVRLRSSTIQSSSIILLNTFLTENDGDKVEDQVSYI

[3] = system: Rattus norvegicus; test: Responses made on the DOM -appropriate lever as a percent of total responses; data was collected during the 2.5 min extinction session at 7 mg/kg dose; type: functional
Summary of the method: (§1)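 Male Sprague-Dawley rats trained to tell racemic DOM (1.0 mg/kg) from saline in a two-lever operant task (VI-15s schedule). Drug was given 15 min before a 2.5-min nonreinforced extinction session. The read-out was DOM-appropriate lever responses as % of total responses, with about 5 rats per dose. ED50 was taken from dose-response data by Finney's method.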

[4] = system: Rattus norvegicus; test: Responses made on the DOM -appropriate lever as a percent of total responses; data was collected during the 2.5 min extinction session at 12 mg/kg dose; type: functional; summary of the method: as §1
[5] = biological target: Serotonin (5-HT) receptor; test: Evaluated for inhibition of specific [3H]5-HT receptor binding in rat cortex.
Summary of the method: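 Rat cortex (dorsal to rhinal sulcus) from male Sprague-Dawley rats (150–200 g), pooled, homogenized in 0.05 M Tris-HCl pH 7.4, washed four times by centrifugation with a 37 °C 10-min incubation between washes. [3H]-5-HT binding done with varying test compound concentrations in 50 mM Tris pH 7.4, 10 μM pargyline, 4 mM CaCl2, 7 min at 37 °C. Filtered on glass fibre. Specific binding taken as the difference with 1 μM metergoline.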

| SMILES | Kb [2] [nM] | IC50 [5] [nM] | other results |
| --- | --- | --- | --- |
| CN(C)CCn1cnc2ccccc21 | 138 |  | Response rate [1]: 12.6 and 15.2; DOM [3]: 0%; DOM [4]: 0% |
| CCN(CCN(C)C)c1ccccc1 | 537 |  |  |
| COc1ccc2c(CCN)c[nH]c2c1 |  | 630 |  |
| NCCC1CNc2ccccc21 (centres undefined) | 2090 |  |  |
| COc1cccc2[nH]cc(CCN)c12 |  | 220 |  |
| CN(C)CCN1CCc2ccccc21 | 269 |  |  |
